miR122 inh = miR-122 Renilla sensor signal increase in Huh7, primary screen, miR-122 inhibitor project, cell-based, single point, plate reader. AID 602342, 2012. Huh7 miR-122 Renilla luciferase sensor, 48 h; neutral wells = 0, positive control = 100. activation (reporter increase), % at 12.5 µM. 0.3% of 340,000 active;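 active = mean replicate activation score at least 90 and every replicate individually at or above 90; inconclusive = only one of the two criteria met; inactive = neither criterion met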;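 also: higher luciferase means less miR-122 activity so hits act as miR-122 inhibitors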
HIV Env fusion = inhibitors of HIV-1 Env-driven cell-cell fusion, primary screen, HeLa-JRFL effector, CEM21 target cells, luciferase; inhibition, % at 12.3 µM; 1.1% of 360,000 active;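 active = mean replicate inhibition score of at least 50 and every replicate individually at or above 50; inconclusive = only one of the two criteria met; inactive = mean below 50 and not all replicates reaching 50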;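 also: 0% = plate neutral controls and 100% = maraviroc near 300 nM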
Cneo AK release = Cryptococcus neoformans cell lysis inducers, primary screen, AK release luminescence, single concentration; C. neoformans lysis, adenylate kinase release luminescence, 4 h; normalised: neutral wells 0, clomiphene wells 100; AID 651654, 2012; lysis activity, % at 15 µM; 0.2% of 360,000 active;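 active = mean lysis activity across replicates of at least 80%, whatever share of replicates individually reach that level; inactive = mean lysis activity below 80%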
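Material – log-phase Cryptococcus neoformans yeast cells · Input – 5 × 10^6 yeast cells/mL · Medium – fresh YPD growth medium · Doses – single compound concentration per well · Timing – static 4 h at 37 °C with compound, 1 h detection · Detection – adenylate kinase release luminescence · Read-out – signal increase indicating cell lysis · Control set – Clomiphene as positive lysis control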
GSIS activator = GLuc luminescence reporter in INS-1E cells, primary screen for activators of glucose-dependent secretion of insulin; INS-1E GLuc reporter insulin secretion, 2-3 h; AID 743287, 2014; 0.61% of 370,000 active; activation, % at 16.6 µM;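 active = lowest replicate activation of at least 40%, so every replicate reaches that level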;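 also: 0% = median of neutral control wells and 100% = median of IBMX positive control wells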
CFTR F508del cor = F508del CFTR correction, initial screen, CFBE line, single point | 0.36% of 350,000 active | CFBE cells, YFP halide quenching; stimulated with forskolin plus potentiator P3; % fluorescence drop versus neutral controls | AID 720511, 2013 | activity (quench increase), % at 7.58 µM;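 active = mean added fluorescence quench of at least 8% versus neutral control, with both replicates also reaching 8%; inconclusive = only one of the mean or replicate conditions met; inactive = mean below 8% and not both replicates reaching 8%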;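 also: cells transiently co-express mutant CFTR-F508del with the halide-sensitive YFP; corrector assay measuring rescue of mutant channel to the surface after 24 h compound exposure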
rRNA inh HTS = reduced GFP signal of wild-type E. coli, primary screen, bacterial rRNA inhibitor project, GFP/RFP fluorescence, OD600, single point; GFP signal change (wild-type ribosome), % (no concentration beside the values); E. coli WT GFP vs humanized-ribosome RFP mutants, 24 h; stronger effect = lower value; DMSO median 0, no signal -100; 1.6% of 350,000 active; AID 720706, 2013;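 active = significant combined selectivity score with lowered wild-type GFP, culture density cut under 30%, mutant RFP and density less affected; inactive = any of these conditions unmet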
Active calls of the source: *; ? = inconclusive; . = no result shown; [ ] = another dose, or the depositor's remark. Only some compounds are listed: those with a hit (about 3.1% of all), similar ones and a draw of the others.

SMILES	miR122 inh	HIV Env fusion	Cneo AK release	GSIS activator	CFTR F508del cor	rRNA inh HTS
Cc1ccc(NC(=O)CSc2nnc(C3CC3)n2CC2CCCO2)c(C)c1 (centres undefined)	-2	-5	-2	6	2	11
COc1ccc(S(=O)(=O)NNC(=O)C2Cc3c(ccc4ccccc34)O2)cc1 (centres undefined)	-11	85*	-1	-24	.	.
C[C@@H]1CN([C@H](C)CO)S(=O)(=O)c2ccc(C#CC3CC3)cc2O[C@@H]1CN(C)S(C)(=O)=O	3[16.7 µM]	14[16.7 µM]	-1	-4	1	2
O=C(C[C@H]1CC[C@H]2[C@@H](COC[C@H](O)CN2Cc2cc(F)cc(F)c2)O1)Nc1nccs1	32[16.7 µM]	-19[16.7 µM]	96*	-8	-2	-3
C[C@H](CO)N1C[C@H](C)[C@H](CN(C)C(=O)Nc2cccc3ccccc23)Oc2ccc(NC(=O)Cn3cnnn3)cc2C1=O	-15[16.7 µM]	.	-1	16	2	2
CC(=O)c1cccc(NC(=O)CSc2ccc(-c3cccnc3)nn2)c1	-7	3	1	37	1	9
Cc1cccc(NC(=O)c2ccc(-c3ccccc3[N+](=O)[O-])o2)c1	.	-5	0	17	-3	-32*
COCC(=O)Nc1ccc2c(c1)[C@@H]1C[C@@H](CC(=O)NCc3cc(F)ccc3F)O[C@@H](CO)[C@@H]1O2	-1[16.7 µM]	-56[16.7 µM]	-22	8	0	-1
CN(C)c1ccc(/C=N/NC(=O)c2ccccc2)cc1	-2	-56	-3	-2	3	7
C[C@@H]1CN([C@H](C)CO)C(=O)c2cccc(N(C)C)c2O[C@H]1CN(C)C(=O)Nc1ccc(C(F)(F)F)cc1	12[16.7 µM]	13[16.7 µM]	0	.	3	.
Cc1ccc(S(=O)(=O)Nc2ccc(C(=O)NCCCn3ccnc3)cc2)cc1[N+](=O)[O-]	.	.	-1	44*	-1	13
CC1CN(S(=O)(=O)c2ccc(C(=O)Nc3ccccc3F)cc2)CC(C)O1 (centres undefined)	-5	.	0	2	9.1*	2
CC(=O)N1CCN(CCS(=O)(=O)c2cc(Cl)ccc2Cl)CC1	-14	-11	.	2	-2	4
CCCN(C)C[C@H]1OCCCC[C@@H](C)Oc2ccc(NC(=O)Nc3ccccc3)cc2C(=O)N([C@@H](C)CO)C[C@H]1C	1[16.7 µM]	13[16.7 µM]	5	-5	-1	4
CCCC(NC(=O)CCc1c(C)c2cc3c(-c4ccccc4)coc3cc2oc1=O)C(=O)O (centres undefined)	0	-15	3	8	5	-34*
CCOc1ccc(N2C(=O)Nc3ccccc3C2(O)C(=O)NCc2ccc3c(c2)OCO3)cc1 (centres undefined)	171*	-43	-1	.	.	.
O=C(OC(C(=O)Nc1ccc(Cl)cc1C(F)(F)F)c1ccccc1)c1c(Cl)cccc1Cl (centres undefined)	.	73*	.	.	.	1
CCOc1ccc(CCNC(=O)c2cc(C)on2)cc1OCC	5	10	0	55*	1	11
COc1ccc(NC(=O)N(C)C[C@@H]2OCCCC[C@@H](C)Oc3ccc(NC(=O)c4ccccc4)cc3C(=O)N([C@@H](C)CO)C[C@@H]2C)cc1	.	-12[16.7 µM]	.	-19	2	4
Clc1ccc(-c2ccnc(Oc3cc(Cl)ccc3Cl)n2)cc1	0	.	.	85*	.	.
COc1ccc(OC)c(S(=O)(=O)Nc2ccc(F)cc2)c1	78	.	0	10	0	18
CC(C)(C)c1ccc(-c2noc(CCC(=O)NCC3CCCO3)n2)cc1 (centres undefined)	3	75*	.	-14	.	.
CN(C)C(=O)c1c(NC(=O)c2ccco2)sc2c1CCCCC2	-2	.	2	.	.	.
O=C(N/N=C/c1ccc(O)cc1O)C(=O)N/N=C/c1ccc(O)cc1O	.	19	-4	12	-1	-24*
COc1ccc(CN(C(=O)c2oc3ccccc3c2C)C2CCS(=O)(=O)C2)cc1OC (centres undefined)	-4	.	-2	11	.	.
SMILES	miR122 inh	HIV Env fusion	Cneo AK release	GSIS activator	CFTR F508del cor	rRNA inh HTS
Cc1ccc(S(=O)(=O)Nc2ccc3c(c2)CC(=O)N([C@H](C)CO)C[C@@H](C)[C@@H](CN(C)S(=O)(=O)c2cn(C)cn2)O3)cc1	3[16.7 µM]	-7[16.7 µM]	9	8	2	3
O=C1OC(NCc2cccnc2)(c2ccc(Cl)cc2)c2ccccc21 (centres undefined)	.	1	.	3	0	-35*
COCCN(C(=O)CCl)C(C(=O)NC1CCCCC1)c1ccccc1C (centres undefined)	-6	60*	-2	24	.	-6
FC(F)(F)c1cnc(N2CCCN(C(=S)Nc3ccccc3)CC2)c(Cl)c1	-37	87*	16	5	0	-41*
COc1ccc(Cl)cc1CC1(C)C(=O)Nc2ccc(S(=O)(=O)NC3CCCCC3)cc21 (centres undefined)	81	93*	1	-11	-1	-48
C[C@@H]1CN([C@H](C)CO)C(=O)Cc2cc(NC(=O)C3CC3)ccc2O[C@@H]1CN(C)Cc1ccc2c(c1)OCO2	-10[16.7 µM]	5[16.7 µM]	-5	13	1	-2
COc1ccc(NC(=O)c2cc(S(=O)(=O)N3CCOCC3)ccc2C)cc1S(=O)(=O)N1CCOCC1	7	-2	-1	-7	10*	1
C#CCN(C[C@@H]1[C@@H](OC(=O)NC2CC2)[C@@H](OC(=O)NC2CC2)CN(C(=O)OC(C)C)N1C(=O)OC(C)C)S(=O)(=O)c1ccc(C)cc1	78	9	2	4	-3	-2
COc1cc(C(=O)Nc2ccccc2C(=O)NCc2cccnc2)cc(OC)c1OC	1	?	1	16	-1	1
CCC(C)(C)C1CCc2[nH]nc(C(=O)NC3CCCC3)c2C1 (centres undefined)	7	11	1	.	3	11
COCCCNC(=S)N/N=C/c1ccc2ccccc2c1	.	0	.	-42	-3	-32*
[N-]=[N+]=NCc1ccccc1C[C@]1(C(=O)N2CCCCC2)N=C(c2ccc(OCCCO)cc2)O[C@H]1c1ccccc1	.	68*[16.7 µM]	-1	.	-10	.
